Data set [1] in a line: Selectivity ratio of IC50 for HEK293 cells to IC50 for human MCF7 cells. In kind it is ADME, cell-based. The following applies: HEK293 cells versus MCF7 cells, read-out: Ratio IC50.
Data set [2] can be described thus: Selectivity ratio of IC50 for HEK293 cells to IC50 for human HT-29 cells. It counts as ADME, cell-based. Conditions: HEK293 cells versus HT-29 cells, read-out: Ratio IC50.
The next data set relates to HEK293. Briefly: Cytotoxicity against HEK293 cells assessed as growth inhibition after 3 days by MTT assay. It counts as cell-based. The following applies: Homo sapiens, HEK293, 72 h. The procedure, abridged: (§1)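 5 × 10³ cells per well (HT-29, MCF-7 or HEK-293) exposed for 3 days at 37 °C, 5% CO2, humidified. MTT (5 mg/ml in PBS) added for a further 4 h at 37 °C. Formazan dissolved in 0.04 N HCl/2-propanol and read at 550 nm. Run in triplicate. IC50 taken as the concentration giving 50% growth inhibition.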

A further data set concerns MCF7. Briefly: Cytotoxicity against human MCF7 cells assessed as growth inhibition after 3 days by MTT assay. The following applies: MCF7, 72 h. It counts as functional, cell-based. The procedure, abridged:
as §1
(In general: Formazan colour is commonly taken as a measure of viable cells.)

The test system of data set [3] is HT-29. Briefly: Cytotoxicity against human HT-29 cells assessed as growth inhibition after 3 days by MTT assay. Conditions: HT-29, 72 h. It counts as functional, cell-based. The method in brief:
as §1

The subject of data set [4] is HT-29. Briefly: Antiangiogenic activity in human HT-29 cells assessed as inhibition of VEGF production at < IC50 after 72 hrs by ELISA relative to control; values are per cent of control. In general terms: ELISA stands for enzyme-linked immunosorbent assay.
The subject of data set [5] is HT-29. Nature of the data set: Inhibition of c-myc mRNA expression in human HT-29 cells after 48 hrs by RT-PCR analysis relative to control. It counts as functional. The procedure, abridged: (§2)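 HT-29 cells grown to 70–80% confluence and serum-starved 24 h, then treated in DMSO for 48 h. Total RNA extracted, converted to cDNA and PCR-amplified with gene-specific primers. PCR cycles were VEGF 94 °C 30 s/58 °C 1 min/72 °C 1 min 50 s; hTERT 94 °C 1 min/57 °C 1 min/72 °C 1 min 30 s; c-Myc as VEGF. Agarose gel bands quantified by densitometry and normalized to β-actin. DMSO control set to 100%. At least three measurements per case, mean ± SEM, one-sample t-test.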

In data set [6] the test system is HT-29. Briefly: Inhibition of TERT mRNA expression in human HT-29 cells after 48 hrs by RT-PCR analysis relative to control. It counts as functional. The procedure, abridged:
as §2

For data set [7], the system named is HT-29. Nature of the data set: Antiangiogenic activity in human HT-29 cells assessed as inhibition of VEGF mRNA expression at < IC50 after 48 hrs by RT-PCR analysis relative to control; values are per cent of control.

In general, IC50 refers to the concentration that gives 50% inhibition. `COc1ccc(/C=C/CCCOc2cc(/C=C\c3cc(OC)c(OC)c(OC)c3)ccc2OC)cc1`: the selectivity ratio in data set [1] turned out to be 5.5; in [2], 1.9. Besides, the IC50 in the data set with HEK293 was found to be 88 µM; in the data set with MCF7 it was 16 µM; with HT-29 [3], 47 µM. In addition, the “level, % of control” value with HT-29 [4] is 50%.

`C=CCOc1cc(/C=C\c2cc(OC)c(OC)c(OC)c2)ccc1OC`: the selectivity ratio in data set [1] was found to be 3.6; in data set [2] it was 1.5. In addition, the IC50 in the data set on HEK293 turned out to be 43.5 µM; with MCF7, 12 µM; in the data set with HT-29 [3] it was 29 µM. The “level, % of control” value with HT-29 [4] was determined as 51%.

In the case of `C/C=C/COc1cc(/C=C\c2cc(OC)c(OC)c(OC)c2)ccc1OC`, the “inhibition (INH)” value with HT-29 [5] is listed as 92%; in the data set with HT-29 [6], 96%. For the same molecule, the selectivity ratio turned out to be 25 in data set [1] and 0.8 in [2]. Moreover, the results for the IC50 in the data set on HEK293, in the data set with MCF7 and in the data set with HT-29 [3] were 135 µM, 5.4 µM and 161 µM, respectively. The “level, % of control” value was 44% with HT-29 [4] and 69% in the data set with HT-29 [7].

Turning to `COc1ccc(/C=C\c2cc(OC)c(OC)c(OC)c2)cc1OCc1ccccc1`, the selectivity ratio was determined as 0.3 in data set [1] and 0.4 in data set [2]. Further, the IC50 with HEK293 worked out at 15 µM; in the data set with MCF7, 59 µM; in the data set on HT-29 [3] it was 39 µM. Moreover, the “level, % of control” value in the data set with HT-29 [4] turned out to be 79%.

Take `COc1ccc(COc2cc(/C=C\c3cc(OC)c(OC)c(OC)c3)ccc2OC)cc1`: the values for the selectivity ratio in data set [1] and in data set [2] were 1.3 and 1.4, respectively. In addition, the IC50 came out at 64 µM with HEK293, 48 µM in the data set with MCF7 and 47 µM in the data set on HT-29 [3]. The “level, % of control” value with HT-29 [4] was found to be 57%.

Consider `COc1ccc(/C=C\c2cc(OC)c(OC)c(OC)c2)cc1OCc1ccc(Br)cc1`, for which the selectivity ratio in data set [1] came out at 1.6; in data set [2], 0.4. The figures for the half-inhibitory concentration (IC50) in the data set with HEK293, in the data set on MCF7 and in the data set with HT-29 [3] were 45 µM, 29 µM and 108 µM, respectively. The “level, % of control” value in the data set on HT-29 [4] stood at 99%.

Turning to `COc1ccccc1/C=C/CCCOc1cc(/C=C\c2cc(OC)c(OC)c(OC)c2)ccc1OC`, the selectivity ratio was over 19 in data set [1] and over 4.6 in data set [2]. For the same molecule, the IC50 in the data set with HEK293 was over 400 µM; in the data set with MCF7, 21 µM; in the data set with HT-29 [3], 86 µM. Further, the “level, % of control” value with HT-29 [4] is 52%.

As for `COc1cccc(/C=C/CCCOc2cc(/C=C\c3cc(OC)c(OC)c(OC)c3)ccc2OC)c1`, the “inhibition (INH)” value in the data set on HT-29 [5] turned out to be 60%; in the data set with HT-29 [6] it was 63%. The selectivity ratio stood at 1 in [1] and 1.6 in [2]. Further, the IC50 with HEK293 amounted to 39 µM; with MCF7, 41 µM; in the data set on HT-29 [3], 25 µM. The “level, % of control” value with HT-29 [4] was found to be 38%; in the data set with HT-29 [7], 97%.

Take `COCOc1ccccc1/C=C/CCCOc1cc(/C=C\c2cc(OC)c(OC)c(OC)c2)ccc1OC`: the “inhibition (INH)” value in the data set with HT-29 [5] came to 75%; in the data set with HT-29 [6] it was 76%. The selectivity ratio amounted to 24.1 in data set [1] and 11 in data set [2]. Also, the IC50 in the data set on HEK293 was 106 µM; in the data set with MCF7, 4.4 µM; in the data set with HT-29 [3], 9.6 µM. Besides, the “level, % of control” value amounted to 42% with HT-29 [4] and 80% in the data set on HT-29 [7].

`COCOc1cccc(/C=C/CCCOc2cc(/C=C\c3cc(OC)c(OC)c(OC)c3)ccc2OC)c1`: the results for the “inhibition (INH)” value in the data set on HT-29 [5] and in the data set with HT-29 [6] were 72% and 79%, respectively. Besides, the selectivity ratio amounted to 3.7 in data set [1] and 0.5 in data set [2]. Moreover, the IC50 with HEK293 is 30 µM; in the data set with MCF7 it was 8 µM; in the data set with HT-29 [3] it was 59 µM. Moreover, the “level, % of control” value was determined as 51% in the data set on HT-29 [4] and 90% with HT-29 [7].

Regarding `COCOc1ccc(/C=C/CCCOc2cc(/C=C\c3cc(OC)c(OC)c(OC)c3)ccc2OC)cc1`, the “inhibition (INH)” value with HT-29 [5] worked out at 58%; in the data set with HT-29 [6], 60%. For the same molecule, the selectivity ratio in data set [1] was determined as 0.6; in data set [2], 3.6. In addition, the results for the IC50 in the data set with HEK293, in the data set on MCF7 and in the data set on HT-29 [3] were 25 µM, 42 µM and 7 µM, respectively. The “level, % of control” value in the data set on HT-29 [4] is 51%; with HT-29 [7] it was 66%.

Take `COc1ccc(/C=C\c2cc(OC)c(OC)c(OC)c2)cc1OCCC/C=C/c1ccc(F)cc1`: the selectivity ratio in [1] is 7.2; in [2] it was 1.2. Also, the IC50 was determined as 115 µM in the data set with HEK293, 16 µM with MCF7 and 98 µM in the data set with HT-29 [3]. The “level, % of control” value in the data set on HT-29 [4] was found to be 57%.

In the case of `COc1ccc(/C=C\c2cc(OC)c(OC)c(OC)c2)cc1OCCC/C=C/c1ccc(Cl)cc1`, the selectivity ratio in data set [1] came to 2.8; in [2], 6.2. The IC50 with HEK293 turned out to be 111 µM; in the data set with MCF7, 40 µM; with HT-29 [3], 18 µM. Also, the “level, % of control” value with HT-29 [4] was 60%.

Take `COc1ccc(/C=C\c2cc(OC)c(OC)c(OC)c2)cc1OCCC/C=C/c1ccc(Br)cc1`: the “inhibition (INH)” value with HT-29 [5] is 35%; with HT-29 [6] it was 39%. Further, the selectivity ratio is 1.5 in [1] and 5 in data set [2]. For the same molecule, the IC50 in the data set on HEK293 turned out to be 55 µM; in the data set with MCF7 it was 37 µM; in the data set on HT-29 [3], 11 µM. Further, the “level, % of control” value with HT-29 [4] worked out at 48%; with HT-29 [7] it was 73%.

With `COc1ccc(/C=C\c2cc(OC)c(OC)c(OC)c2)cc1O` [COMBRETASTATIN A4], the figures for the “inhibition (INH)” value in the data set on HT-29 [5] and with HT-29 [6] were 99% and 74%, respectively. Besides, the selectivity ratio was 25 in [1] and 5.9 in [2]. Further, the IC50 turned out to be 25 µM with HEK293, 1 µM with MCF7 and 4.2 µM in the data set with HT-29 [3]. The “level, % of control” value worked out at 47% in the data set with HT-29 [4] and 91% with HT-29 [7].

The record behind these values is ChEMBL document CHEMBL3091460, “Synthesis of combretastatin A-4 O-alkyl derivatives and evaluation of their cytotoxic, antiangiogenic and antitelomerase activity” (Bioorg Med Chem, 2013).
